LANA DNA inh – blocks KSHV LANA C-terminal domain binding to DNA; MBP-C-LANA/FAM-LBS DNA binding, fluorescence polarization; inhibition, % at 9 µM; actives 0.078% (n = 340,000); AID 504423;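 active = highest replicate inhibition at or above 60% at 9 µM, even if other replicates fall short; inactive = all replicates below 60% inhibition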;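 note: 0% = neutral control wells and 100% = 4 µM acridine orange control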
miR-122 sensor – blocks miR-122 activity in Huh7 sensor cells; Huh7 miR-122 Renilla luciferase sensor, 48 h; neutral wells = 0, positive control = 100; activation (reporter increase), % at 12.5 µM; actives 0.3% (n = 340,000);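 active = mean replicate activation score at least 90 and every replicate individually at or above 90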;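 note: higher luciferase means less miR-122 activity so hits act as miR-122 inhibitors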
Keap1-Nrf2 PPI – inhibitors of human Keap1-Nrf2 protein-protein interaction | inhibition, % at 9.4 µM | Keap1 Kelch-Nrf2 peptide fluorescence polarization, 1536-well | actives 0.15% (n = 340,000) | Q14145; in the data active = inhibition above about 12%;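 note: human Keap1 Kelch domain with fluorescein labeled Nrf2 9mer peptide probe; 0% = neutral control wells and 100% = peptide positive control; higher means more block of Keap1 binding to Nrf2 peptide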
Target sequence (Q14145 whole entry, looked up, the tested form may be a part): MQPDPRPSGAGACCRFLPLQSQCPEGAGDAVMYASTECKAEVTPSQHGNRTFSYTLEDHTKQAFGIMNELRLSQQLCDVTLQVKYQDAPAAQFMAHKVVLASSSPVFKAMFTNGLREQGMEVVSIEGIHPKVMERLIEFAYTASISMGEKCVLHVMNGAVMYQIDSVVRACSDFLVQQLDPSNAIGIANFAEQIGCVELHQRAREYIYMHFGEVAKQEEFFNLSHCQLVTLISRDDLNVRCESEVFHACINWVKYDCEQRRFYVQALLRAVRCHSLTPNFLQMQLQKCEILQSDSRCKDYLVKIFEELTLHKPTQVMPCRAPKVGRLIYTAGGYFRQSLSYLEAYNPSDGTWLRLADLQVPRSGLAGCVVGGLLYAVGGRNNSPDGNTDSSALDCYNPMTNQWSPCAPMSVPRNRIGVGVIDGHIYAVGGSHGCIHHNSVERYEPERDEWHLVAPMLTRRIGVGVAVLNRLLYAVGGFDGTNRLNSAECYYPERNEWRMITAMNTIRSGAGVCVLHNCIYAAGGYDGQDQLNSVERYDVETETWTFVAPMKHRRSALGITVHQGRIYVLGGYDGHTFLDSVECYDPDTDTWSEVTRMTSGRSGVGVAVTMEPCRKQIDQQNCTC
CAL PDZ FP-1 – blocks peptide binding to the human CAL PDZ domain; purified CAL PDZ, TMR-peptide fluorescence polarization, 1 h; AID 602252; inhibition, % at 24.9 µM; Q9HD26; actives 0.92% (n = 300,000);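 active = mean inhibition of at least 30% with at least half of replicates also reaching 30%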;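 note: 0% = DMSO neutral control and 100% = excess unlabeled competitor peptide PRC23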
CAL PDZ FP-2 – blocks peptide binding to human CAL PDZ domain. inhibition, % at 20 µM. actives 0.02% (n = 330,000). purified CAL PDZ, TMR-peptide fluorescence polarization, 1 h. Q9HD26;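 active = highest replicate inhibition of at least 40%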;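 note: plate controls were DMSO neutral control wells for no effect and unlabeled competitor peptide control wells for full effect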
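material = purified tagged CAL PDZ domain construct (CerCALP) | compound dosing = 20 µM, one dose | times = 1 h at RT | measured by = fluorescence polarization from S- and P-plane intensities, G-factor corrected | read-out = inhibition from polarization loss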
Starred values were filed as active, the others as inactive; ! = not active in a repeat; [ ] = another dose, or the depositor's remark. Sampled rows, rich in hits. Any-hit rate of the full collection: about 1.1%.

For CN1C(=O)c2cc(NC(=O)c3cccc(F)c3)ccc2OC[C@@H]2O[C@@H](CC(=O)NC3CCC3)CC[C@@H]21 the results were miR-122 sensor -33[16.7 µM].
For COc1ccc(CNC(=O)CCS(=O)(=O)c2ccc3c(c2)oc(=O)n3C)cc1 the results were LANA DNA inh 0, miR-122 sensor 0, Keap1-Nrf2 PPI -7, CAL PDZ FP-1 -1 and CAL PDZ FP-2 -1.
Screening CCOc1cc(N2CCOCC2)c(OCC)cc1NS(=O)(=O)c1ccc(Cl)s1 returned LANA DNA inh 3, miR-122 sensor 113*, Keap1-Nrf2 PPI 4, CAL PDZ FP-1 1 and CAL PDZ FP-2 -1.
COC(=O)c1ccccc1NC(=O)CSc1nncn1C was read as LANA DNA inh 1, miR-122 sensor -1, Keap1-Nrf2 PPI 8, CAL PDZ FP-1 55* and CAL PDZ FP-2 0.
For COCCN(C(=O)COC(=O)/C=C/c1ccc2ccccc2n1)c1c(N)n(Cc2ccccc2)c(=O)[nH]c1=O the results were LANA DNA inh -3, miR-122 sensor -7, Keap1-Nrf2 PPI -3, CAL PDZ FP-1 43* and CAL PDZ FP-2 -4.
Screening CC(NS(=O)(=O)c1ccc(Cl)c(Cl)c1)C(=O)OCC(=O)Nc1ccc2c(c1)OCO2 (configuration not stated) returned LANA DNA inh 2, miR-122 sensor -2, Keap1-Nrf2 PPI 2, CAL PDZ FP-1 -6 and CAL PDZ FP-2 70*.
Screening CC1=C(O)C(=O)C(C2=C(O)C(=O)C(C)=C(O)C2=O)=C(O)C1=O returned LANA DNA inh 61*, miR-122 sensor 5, Keap1-Nrf2 PPI -2, CAL PDZ FP-1 2 and CAL PDZ FP-2 0.
COCCNS(=O)(=O)c1ccc2c3c(cccc13)C(=O)N2C was read as LANA DNA inh 0, miR-122 sensor 33, Keap1-Nrf2 PPI -1, CAL PDZ FP-1 4 and CAL PDZ FP-2 -1.
`Cc1noc(C)c1S(=O)(=O)Nc1ccc2c(c1)C(=O)N([C@@H](C)CO)C[C@@H](C)[C@H](CN(C)Cc1ccc(C(=O)O)cc1)O2` gave miR-122 sensor -6[16.7 µM].
`C[C@@H]1CN([C@@H](C)CO)C(=O)c2cccc(NC(=O)C3CCOCC3)c2O[C@@H]1CN(C)Cc1ccncc1` gave miR-122 sensor 0[16.7 µM].
Screening CCC(=O)N1CCc2cc(OC)c(OC)cc2C1COc1ccc(C(=O)OC)cc1 (configuration not stated) returned LANA DNA inh 3, miR-122 sensor 0, Keap1-Nrf2 PPI 0, CAL PDZ FP-1 4 and CAL PDZ FP-2 -1.
Screening Cc1ccc(NC2OC(CO)C(O)C2O)cc1[N+](=O)[O-] (configuration not stated) returned LANA DNA inh 1, miR-122 sensor 4, Keap1-Nrf2 PPI 4, CAL PDZ FP-1 3 and CAL PDZ FP-2 0.
For C[C@H]1CN([C@@H](C)CO)C(=O)Cc2cc(NS(=O)(=O)c3cn(C)cn3)ccc2O[C@H]1CN(C)S(=O)(=O)c1cccs1 the results were miR-122 sensor -4[16.7 µM].
`C[C@H](CO)N1C[C@H](C)[C@H](CN(C)C(=O)C2CCCCC2)Oc2cc(C#CC3CC3)ccc2S1(=O)=O` gave miR-122 sensor 18[16.7 µM].
For Cc1ccc2nc3sc(C(=O)N4CCOCC4)c(N)c3cc2c1 the results were LANA DNA inh -1, miR-122 sensor -19, Keap1-Nrf2 PPI 0, CAL PDZ FP-1 -2 and CAL PDZ FP-2 -3.
For Cc1ccccc1Nc1c(-c2ccccn2)nc2ccccn12 the results were LANA DNA inh 0, miR-122 sensor -4, Keap1-Nrf2 PPI 4, CAL PDZ FP-1 82* and CAL PDZ FP-2 0.
Screening c1ccc2c(c1)ccc1nnnn12 returned LANA DNA inh -1, miR-122 sensor 168*, Keap1-Nrf2 PPI -5, CAL PDZ FP-1 0 and CAL PDZ FP-2 1.
For CCOc1ccc(Cl)cc1S(=O)(=O)N1CCC(C(=O)NCc2ccccn2)CC1 the results were LANA DNA inh -1, miR-122 sensor -6, Keap1-Nrf2 PPI 3, CAL PDZ FP-1 -5 and CAL PDZ FP-2 -1.
For CCCNC(=O)C[C@H]1C[C@@H]2c3cc(NC(=O)Nc4ccc(F)cc4)ccc3O[C@@H]2[C@@H](CO)O1 the results were miR-122 sensor 1[16.7 µM].
CSc1nc(-c2ccc(C)cc2)[nH]c1S(=O)(=O)c1ccccc1 was read as LANA DNA inh 0, miR-122 sensor 126*, Keap1-Nrf2 PPI 5 and CAL PDZ FP-1 35*.
For CCCOC(=O)CN1C(=O)c2ccccc2C1=O the results were LANA DNA inh -2, miR-122 sensor 2, Keap1-Nrf2 PPI -4, CAL PDZ FP-1 -3 and CAL PDZ FP-2 -3.
Cc1ccc(S(=O)(=O)NCc2ccccn2)c(C)c1 was read as LANA DNA inh -1, miR-122 sensor 8, Keap1-Nrf2 PPI -2, CAL PDZ FP-1 -7 and CAL PDZ FP-2 9.
For Nc1nonc1C(=O)NCCNCc1cc(Br)ccc1OCc1ccccc1F the results were LANA DNA inh -1, miR-122 sensor -29, Keap1-Nrf2 PPI -2, CAL PDZ FP-1 -4 and CAL PDZ FP-2 -2.
For C=CCN1C=CC=C/C1=C1\SC(=S)N(C)C1=O the results were LANA DNA inh 1, miR-122 sensor -7, Keap1-Nrf2 PPI -4, CAL PDZ FP-1 35* and CAL PDZ FP-2 -1.
For C[C@H]1CN([C@@H](C)CO)S(=O)(=O)c2ccc(Br)cc2O[C@H]1CN(C)S(=O)(=O)c1ccccc1F the results were miR-122 sensor 179*![16.7 µM].
`C[C@H](CO)N1C[C@H](C)[C@@H](CN(C)C(=O)C2CCCCC2)Oc2ncc(C#CC3CC3)cc2C1=O` gave miR-122 sensor 26[16.7 µM].
CN1C(=O)/C(=C\c2ccc(OC(=O)c3ccco3)cc2)SC1=S was read as LANA DNA inh -1, miR-122 sensor -3, Keap1-Nrf2 PPI -4, CAL PDZ FP-1 57* and CAL PDZ FP-2 -1.
`CO[C@H]1CN(C)C(=O)c2ccc(NC(=O)C3CC3)cc2OC[C@H](C)N(CC2CCOCC2)C[C@H]1C` gave miR-122 sensor 15[16.7 µM].
CN(C)c1ccc(CNC(=O)CCS(=O)(=O)c2ccc3c(c2)oc(=O)n3C)cc1 was read as LANA DNA inh -2, miR-122 sensor -2, Keap1-Nrf2 PPI -3, CAL PDZ FP-1 63* and CAL PDZ FP-2 -1.
For CC(=O)NC1C(OCc2ccccc2)OC(CO)C(OC(C)=O)C1OC(C)=O (configuration not stated) the results were LANA DNA inh 1, miR-122 sensor 2, Keap1-Nrf2 PPI -3, CAL PDZ FP-1 46* and CAL PDZ FP-2 1.
For Cc1ccc(C(C)C)cc1OCCn1cncn1 the results were LANA DNA inh 0, miR-122 sensor -2, Keap1-Nrf2 PPI 6 and CAL PDZ FP-1 66*.
Screening O=C(CN1CCCc2ccccc21)NC(=O)NC1CCCCC1 returned LANA DNA inh -2, Keap1-Nrf2 PPI -2, CAL PDZ FP-1 82* and CAL PDZ FP-2 -1.

Screens from PubChem BioAssay.
